Reference: PMC6889762 (Toxicology Reports, 2019)

Key:
[1] = Fe3+ reducing ability; conditions: for Fe^3+ reducing (absorbance): 20 μg/mL, absorbance at 700 nm
[2] = Cu2+ reducing ability; conditions: for Cu^2+ reducing (absorbance): 20 μg/mL, absorbance at 450 nm; for Cu^2+ ions reducing ability (absorbance): running text: at 30 μg/mL concentration, 450 nm
Summary of the method: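 CUPRAC assay: CuCl2 (10 mM stock), neocuproine (7.5 mM stock) and 1.0 M acetate buffer were added to the test compound (10−30 μg/mL). The mixture was made up with deionized water, tubes were closed and left at room temperature, and absorbance was read at 450 nm. Higher absorbance means greater reducing ability. Triplicate runs, mean ± SD.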

[3] = Fe3+-TPTZ reducing ability; conditions: for Fe^3+-TPTZ reducing (absorbance): 20 μg/mL, absorbance at 593 nm
[4] = Ferrous ion
Summary of the method: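 FeCl2 (0.6 mM stock) added to the test compound solution; iron complex formation measured spectrophotometrically at 522 nm. Chelated Fe2+ % = (1 − As/Ac) × 100, where Ac is the control absorbance. IC50 came from a plot of % against concentration. Triplicate, mean ± SD.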

[5] = DPPH radical scavenging
Summary of the method: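 Ethanolic DPPH (0.1 mM stock) added to the test compound in ethanol (10−30 μg/mL). Incubated 30 min in the dark, absorbance read at 517 nm. Scavenging % = (1 − As/Ac) × 100. IC50 was obtained by plotting % against concentration. Triplicate analyses, mean ± SD.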

[6] = ABTS radical cation scavenging
Summary of the method: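 Radical cation generated from 2.0 mM ABTS in deionized water with 2.3 mM K2S2O8, then diluted with pH 7.4 buffer to absorbance 0.750 ± 0.025. Test compound (10−30 μg/mL) mixed with the radical solution; residual absorbance read at 734 nm. Scavenging % = (1 − As/Ac) × 100. IC50 was taken from a plot of % against concentration. Triplicate runs, mean ± SD.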

[7] = DMPD radical cation scavenging
Summary of the method: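 DMPD solution (0.1 M stock) added to 0.1 M acetate buffer, pH 5.3, containing the test compound (10−30 μg/mL). FeCl3 (50 mM stock) was then added and absorbance measured at 505 nm. Scavenging % = (1 − As/Ac) × 100. IC50 was read from a plot of % against concentration. Triplicate, mean ± SD.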

[8] = Superoxide anion radical scavenging
Summary of the method: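 Superoxide generated in a methionine–riboflavin system under illumination and detected by NBT reduction at 560 nm. Scavenging % = (1 − As/Ac) × 100 against a compound-free control. IC50 was estimated from a plot of % against test compound concentration. Triplicate, mean ± SD.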

[9] = target: acetylcholinesterase (AChE) (Electrophorus electricus, UniProt O42275); experiment: AChE inhibition; assay type: biochemical, Electric eel
[10] = target: butyrylcholinesterase (BChE) (Equus caballus, UniProt P81908); experiment: biochemical; set-up: species or system equine
butyrylcholinesterase (BChE), sequence (P81908 whole entry): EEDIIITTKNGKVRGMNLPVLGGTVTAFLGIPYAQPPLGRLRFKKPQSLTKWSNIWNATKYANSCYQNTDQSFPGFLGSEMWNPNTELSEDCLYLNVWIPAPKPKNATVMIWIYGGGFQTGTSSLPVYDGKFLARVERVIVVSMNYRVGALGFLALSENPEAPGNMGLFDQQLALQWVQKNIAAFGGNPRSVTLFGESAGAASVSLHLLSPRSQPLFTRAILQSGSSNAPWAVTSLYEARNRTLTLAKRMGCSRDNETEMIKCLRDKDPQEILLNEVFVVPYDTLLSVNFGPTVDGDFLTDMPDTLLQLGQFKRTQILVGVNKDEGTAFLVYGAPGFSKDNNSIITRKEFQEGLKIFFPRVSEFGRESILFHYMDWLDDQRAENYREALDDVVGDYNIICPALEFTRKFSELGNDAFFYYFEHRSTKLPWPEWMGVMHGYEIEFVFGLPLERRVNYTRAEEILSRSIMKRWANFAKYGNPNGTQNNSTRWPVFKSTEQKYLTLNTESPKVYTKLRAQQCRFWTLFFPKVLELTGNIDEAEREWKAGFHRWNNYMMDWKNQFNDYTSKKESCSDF

acetylcholinesterase (AChE), sequence (O42275 24-633): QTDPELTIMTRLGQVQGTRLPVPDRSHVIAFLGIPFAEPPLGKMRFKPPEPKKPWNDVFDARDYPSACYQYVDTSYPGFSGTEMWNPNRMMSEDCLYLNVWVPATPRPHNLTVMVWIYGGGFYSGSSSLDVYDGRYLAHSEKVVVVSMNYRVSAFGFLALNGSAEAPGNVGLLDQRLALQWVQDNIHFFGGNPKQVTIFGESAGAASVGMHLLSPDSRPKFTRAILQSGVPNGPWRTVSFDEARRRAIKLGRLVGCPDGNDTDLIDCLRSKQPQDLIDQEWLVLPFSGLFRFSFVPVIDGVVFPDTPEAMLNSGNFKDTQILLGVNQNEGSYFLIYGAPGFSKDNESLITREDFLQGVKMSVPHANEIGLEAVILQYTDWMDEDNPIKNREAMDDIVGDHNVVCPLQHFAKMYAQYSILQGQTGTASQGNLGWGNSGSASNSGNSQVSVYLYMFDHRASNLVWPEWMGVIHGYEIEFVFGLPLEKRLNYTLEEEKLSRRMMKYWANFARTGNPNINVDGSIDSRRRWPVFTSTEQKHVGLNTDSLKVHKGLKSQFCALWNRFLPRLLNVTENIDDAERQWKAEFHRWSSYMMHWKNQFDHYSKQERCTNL

Compound	Fe^3+ reducing (absorbance) [1]	Cu^2+ reducing (absorbance) [2]	Cu^2+ ions reducing ability (absorbance) [2]	Fe^3+-TPTZ reducing (absorbance) [3]	Metal chelating (Fe^2+) IC50 [4] [µg/mL]	DPPH· scavenging IC50 [5] [µg/mL]	ABTS^•+ scavenging IC50 [6] [µg/mL]	DMPD^•+ scavenging activity [7]	O2^•− scavenging IC50 [8] [µg/mL]	DMPD^•+ scavenging IC50 [7] [µg/mL]	Fe^3+ reducing ability (absorbance) ([1]; concentration not given, 700 nm)	FRAP effects (absorbance) ([3]; concentration not given, 593 nm)	IC50 [9] [nM]	Ki [9] [nM]	IC50 [10] [nM]
Cc1c(C)c2c(c(C)c1O)CC[C@@](C)(CCC[C@H](C)CCC[C@H](C)CCCC(C)C)O2 [α-Tocopherol, α-tocopherol]	0.802	0.564	0.564	1.473	27.72	9.76	5.02	did not demonstrate scavenging activity	21.01	–	–	–	–	–	–
Cc1c(C)c2c(c(C)c1O)CCC(C)(C(=O)O)O2 (stereo not drawn) [Trolox, trolox]	1.148	0.825	0.825	1.973	8.05	8.01	4.30	–	30.13	22.35	–	–	–	–	–
O=C(O)CN(CCN(CC(=O)O)CC(=O)O)CC(=O)O [EDTA]	–	–	–	–	6.24	–	–	–	–	–	–	–	–	–	–
CC(=O)c1c(O)c(C)c(O)c2c1OC1=CC(=O)C(C(C)=O)C(=O)C12C (stereo not drawn) [Usnic acid]	0.278	0.277	0.277	1.293	18.68	49.50	10.41	–	20.38	33.00	0.278	1.293	1.27	0.239	3.4
